Most compounds without a hit are left out; they make up all but 5.4% or so of the library.
PostGolgi ctrl: growth of the yeast control strain, post-Golgi counter-screen | efflux-deficient yeast background strain, growth absorbance A615, 16 h | inhibition, % at 10 µM | hit rate 5% among 98,000 | AID 738
E coli WT exp: blocks growth of wild type E. coli BW25113 | OD600 absorbance | growth inhibition, % at 100 µM | hit rate 0.15% among 98,000 | AID 710;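 active = growth inhibition above about 50% at one test dose, limit read from the data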;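 note: growth measured after 20 h incubation at 37 °C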
tolC growth inh: growth inhibitors of E. coli BW25113 tolC mutant. hit rate 2.2% among 65,000. AID 573. growth inhibition, % at 10 µM (by protocol). OD615;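 active = growth inhibition at or above a cutoff equal to the mean over every tested compound plus 3 SD, cut at about 60% in these data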;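 note: growth measured after 20 h incubation at 37 °C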
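Test system: E. coli BW25113 ΔtolC::kan bacteria | Medium: Kanamycin-containing LB broth (50 µg/mL) | Dosing: One dose of 10 µM final | Times: 20 h incubation with compound, 37 °C | Detection: Optical density read at 615 nm | Read-out basis: Percent growth inhibition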
PLAP activator: activators of human placental alkaline phosphatase. purified PLAP enzyme, luminescent substrate read-out; hits give high values. activation fold at 20 µM. hit rate 1.2% among 96,000. AID 696; in the data active = activation fold above about 2
HePTP inh: inhibitors of human HePTP phosphatase. AID 521. hit rate 0.64% among 110,000. recombinant HePTP phosphatase activity, OD absorbance. inhibition, % at 20 µM. P35236; in the data active = inhibition above about 50%;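 note: plate controls were vehicle for no effect and reference inhibitor for full effect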
Target sequence (P35236 whole entry, looked up): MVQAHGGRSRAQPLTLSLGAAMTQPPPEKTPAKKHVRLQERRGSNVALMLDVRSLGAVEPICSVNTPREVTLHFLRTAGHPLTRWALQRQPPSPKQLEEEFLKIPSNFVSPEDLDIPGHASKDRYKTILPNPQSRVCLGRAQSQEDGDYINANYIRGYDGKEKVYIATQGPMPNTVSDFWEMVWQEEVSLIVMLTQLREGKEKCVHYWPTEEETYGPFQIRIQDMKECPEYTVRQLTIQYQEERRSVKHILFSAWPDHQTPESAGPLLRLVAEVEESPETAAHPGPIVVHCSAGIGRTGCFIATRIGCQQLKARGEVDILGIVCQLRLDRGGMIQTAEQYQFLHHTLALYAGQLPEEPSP
PostGolgi yeast: growth inhibition of a yeast mutant, post-Golgi transport screen. post-Golgi transport phenotypic cell assay. AID 739. hit rate 0.9% among 98,000. inhibition, % at 10 µM;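 note: yeast cells grown in 1536-well plates; yeast grown about 18 h at 30C before absorbance read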
Active calls of the source: *; . = not tested or not shown. Cut-off read from the data, not from the text of the source, unless noted: active = inhibition above about 30%; inactive = the rest.

SMILES	PostGolgi ctrl	E coli WT exp	tolC growth inh	PLAP activator	HePTP inh	PostGolgi yeast
Clc1cccc(CSc2nc3ccncc3[nH]2)c1	13	13	.	2.4*	.	-9
O=C1/C(=C/c2cn(-c3ccccc3)nc2-c2ccco2)SC(=S)N1C1CCS(=O)(=O)C1 (stereo unspecified)	.	.	.	.	66*	.
CCOC(=O)C1=C(C)N(C)C(C)=C(C(=O)OCC)C1c1ccccn1	21	-11	-8	1.5	3	1
O=C(O)CCCCCN1C(=O)C(=O)/C(=C(/O)c2ccc(Cl)cc2)C1c1ccc2c(c1)OCO2 (stereo unspecified)	.	.	.	.	-6	.
COC(=O)C1=C(C)NC2=C(C(=O)c3ccccc32)C1c1ccc(OCc2ccc(Cl)cc2Cl)c(OC)c1 (stereo unspecified)	.	.	.	.	4	.
CCCCCCCOC(=O)C1=C(C)Nc2ncnn2C1c1cccs1 (stereo unspecified)	11	0	.	0.7	.	-6
CCOc1ccc(NC(=O)N(CCC(C)C)C2CCN(C(C)=O)CC2)cc1	-4	0	.	2*	.	15
CCCCOC(=O)c1ccc(NS(=O)(=O)c2cc(-c3nnnn3CC)ccc2OC)cc1	11	4	33	2.2*	-11	21
COc1ccc(C(C)=O)c(Oc2nc(CN3CCOCC3)nc3scc(-c4cccs4)c23)c1	42*	2	7	1.4	11	5
CCn1c2ccccc2c2cc(N)ccc21	11	8	-4	0.8	-15	2
N#C/C(=C\c1ccc(O)c(O)c1)S(=O)(=O)c1ccccc1	11	-1	-2	0.3	11	-7
N=c1c2c(-c3ccccc3)c(-c3ccccc3)n(Cc3ccccc3)c2ncn1CCCn1ccnc1	77*	28	23	.	15	95*
COc1cnc(-c2ccccn2)nc1Oc1ccc(Cl)c2ccccc12	63*	-1	.	1.3	.	24
CCOc1ccc(NS(=O)(=O)c2cc(OC)ccc2OC)cc1	12	-4	.	0.8	.	-8
CCC(=O)Nc1sc2c(c1C(=O)Nc1ccccc1Cl)CCCC2	.	.	.	.	8	.
Cc1ccc(-c2nc(C#N)c(NCCc3ccccn3)o2)cc1	33*	-1	4	1	-10	0
COc1ccc(C(=S)N2CCCC2)c(OC)c1	.	.	.	.	94*	.
CCOC(=O)c1c(C)c2c(n1C)CCC/C2=N\O	5	0	7	0.8	-1	0
CCOC(=O)C1CCN(CC(O)COc2ccc(C(C)(C)CC)cc2)CC1 (stereo unspecified)	79*	21	36	1.5	1	87*
COC(=O)c1cc2c(ccn2-c2ccc(F)cc2)n1C(C)C	16	3	.	1.1	.	1
CCN(CC)CCCOc1ccc(I)cc1	.	.	.	.	-2	.
CCn1c(SCC(=O)Nc2ccc3c(c2)OCO3)nc2c(c1=O)SC(C)C2 (stereo unspecified)	74*	-2	6	0.9	0	6
CCCOc1cccc(C(=O)Nc2sc(CC)cc2C(=O)OCC)c1	.	.	.	.	1	.
CCOC(=O)C1=C(C)NC2=C(C(=O)CCC2)C1c1cccs1 (stereo unspecified)	-14	-8	11	0.8	-7	8
O=[N+]([O-])c1ccc(Sc2nc3ccccc3o2)c([N+](=O)[O-])c1	91*	23	.	1	.	5
SMILES	PostGolgi ctrl	E coli WT exp	tolC growth inh	PLAP activator	HePTP inh	PostGolgi yeast
COCC(C)n1c(C)cc(C(=O)CSc2ccc(NC(C)=O)cc2)c1C (stereo unspecified)	6	13	.	1.6	.	0
COc1ccc(N2C(=O)C3CCCN3C2c2ccc(C)o2)cc1Cl (stereo unspecified)	15	5	-6	1.1	3	-4
O=C(Cc1ccccc1)Nc1nc(-c2cccs2)cs1	-1	2	40	1.2	5	-8
Clc1ccc(/C=N/NC(=Nc2ccccc2)c2ccccn2)c(Cl)c1	37*	-22	.	1	.	0
CCCC(c1nnnn1Cc1ccc(OC)cc1)N1CCN(c2ccccc2)CC1 (stereo unspecified)	31*	-16	18	1.2	8	3
COc1cc(C=NN2CCN(Cc3ccc(C)cc3C)CC2)cc(Br)c1O	.	.	.	.	6	.
Cc1cccc(C(=O)Nc2sc(C)c(-c3ccccc3)c2C#N)c1	14	-21	.	1	.	6
CCS(=O)(=O)N1CCCC(C(=O)NCc2cccc(OC)c2)C1 (stereo unspecified)	-2	-8	-26	0.7	-7	0
O=c1[nH][nH]c(C(F)(F)F)c1C=NCc1cccc(Cl)c1	7	6	.	1.6	.	-2
COc1ccc(OC)c(/C=N/N=C2\NC(=O)C(C)S2)c1 (stereo unspecified)	.	.	.	.	-15	.
CCNC(=O)N1CCNC(=O)C1CC(=O)OC (stereo unspecified)	31*	-6	-6	0.9	-4	1
O=c1[nH]nc(Cc2ccc(-c3ccccc3Cl)o2)c2ccccc12	1	-10	.	1	.	20
COc1c(-c2cc(-c3ccccc3)n[nH]2)c(O)c(OC)c2occc12	.	.	.	.	-13	.
O=C(Nc1nnc(C2CC2)s1)c1cc(S(=O)(=O)N2CCN(c3ccccc3)CC2)ccc1Cl	33*	0	.	1	.	12
CCOC(=O)C1=C(N2CCCCC2)c2cc3c(n2C1=O)CCCC3	33*	14	32	1	0	2
COCCOc1cc(Nc2nnc(C(F)(F)F)s2)c(Cl)cc1Cl	32*	-6	.	1.3	.	21
COc1ccc(N(CC(=O)O)S(=O)(=O)c2ccccc2)cc1	.	.	.	.	4	.
Oc1ccc(Cl)cc1-c1cc(-c2ccc(Br)cc2)n[nH]1	.	.	.	.	4	.
Clc1cccc(Cl)c1OCCCCN1CCOCC1	.	.	.	.	6	.
COCCNC(=O)CN1CCC(NC(=O)C(C)(C)C)CC1	13	-5	.	1	.	37*
C=C(C)Cn1c(Sc2nc3ccccc3[nH]2)nc2c1c(=O)[nH]c(=O)n2C	-12	6	-3	2.1*	-1	2
C=CC1=C(C(=O)O)N2C(=O)C(NC(=O)Cc3ccccc3)C2SC1 (stereo unspecified)	5	33	.	1.3	.	2
COc1ccc(C(=O)N2CCN(C(=O)Cc3ccccc3)CC2)cc1OC	47*	-5	-3	1.3	-5	0
Cc1cc(C)n2nc(SCc3cc(=O)n4ccccc4n3)nc2n1	.	.	-4	.	7	.
O=C(Nc1cnc2ccccc2c1)c1ccncc1	15	-9	-11	0.9	8	-4
SMILES	PostGolgi ctrl	E coli WT exp	tolC growth inh	PLAP activator	HePTP inh	PostGolgi yeast
CCOC(=O)C(NC(C)=O)(Nc1ccc(F)cc1)C(F)(F)F (stereo unspecified)	-2	7	-23	1	0	1
CCOC(=O)C(CCCOc1ccccc1F)C(=O)OCC	.	.	.	.	-10	.
CN(C)c1ccc(C=Nc2nonc2N)cc1	.	.	.	.	4	.
O=C(CCSc1nc(-c2ccco2)cc(C(F)(F)F)n1)N1CCCc2ccccc21	38*	-17	77*	1.6	4	-3
CN(C)c1ccc(C(c2nnnn2CCOC(=O)Nc2ccc(Cl)cc2)N2CCOCC2)cc1 (stereo unspecified)	34*	2	-9	1.8	2	-1
Cc1c(C)n(C(=O)CSc2nc3ccccc3[nH]2)c2ccccc12	31*	-8	.	1.5	.	-2
Cc1csc(-c2cc3ccc(O)c(CN4CC5(C)CC4CC(C)(C)C5)c3oc2=O)n1 (stereo unspecified)	.	.	.	.	76*	.
CCCCCCc1nc2ccccc2c(=O)n1NC(=O)c1c(O)c2c(n(CC(C)C)c1=O)CCCC2	12	-6	.	1	.	9

Screening results as filed in PubChem BioAssay.
